Active and inactive are the calls of the source. No cut-off for these calls is given here. *1 amine or outer side, *2 acyl side, *3 side chain or, on linkers, in order; H or OH if unused. Where a SMILES comes first, the peptide text is derived from it. Bridges are numbered along the chain shown (N, C = ends). [ ]: non-standard residue; d: D form. The star is where a group is joined. hTyr(3S-OH,4S-OH,3'-OSO3H) = N[C@H](C(=O)O)[C@H](O)[C@@H](O)c1ccc(O)c(OS(=O)(=O)O)c1; Orn(4R-OH,5R-OH) = O=C([C@H](C[C@@H](O)[C@@H](O)N[*:3])N[*:1])[*:2]; Pro(3S-OH,4S-Me) = C[C@H]1CN[C@H](C(=O)O)[C@H]1O; X1 = CCCCCOc1ccc(-c2cc(-c3ccc(C(=O)*)cc3)no2)cc1; Gln(3R-OH) = NC(=O)C[C@@H](O)[C@H](N)C(=O)O; Hyp = O=C(O)[C@@H]1C[C@@H](O)CN1
Tests used:
Aspergillus fumigatus [1] = test: Antifungal activity against Aspergillus fumigatus H237 expressing rasA gene assessed as abnormal hyphal growth by CLSI method; type: functional; details: read-out: MEC
Procedure, shortened: (§1)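 MEC by CLSI broth microdilution in RPMI 1640. Conidia were incubated with or without drug for 48 h at 37°C, in triplicate.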

Aspergillus fumigatus [2] = test: Antifungal activity against rasA deficient Aspergillus fumigatus H237 assessed as abnormal hyphal growth by CLSI method; type: functional; details: read-out: MEC; procedure, shortened: as §1
Aspergillus fumigatus [3] = test: Antifungal activity against Aspergillus fumigatus H237 expressing dominant-active rasA gene assessed as abnormal hyphal growth by CLSI method; type: functional; details: read-out: MEC; procedure, shortened: as §1
Aspergillus fumigatus [4] = test: Antifungal activity against cnaA deficient Aspergillus fumigatus Af293 assessed as inhibition of hyphal growth at germling stage at 1 ug/ml by CLSI method; type: functional, organism-based
Procedure, shortened: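 Conidia were grown as for CLSI susceptibility testing in RPMI 1640 with or without echinocandin (1 μg/ml) for 48 h at 37°C. Hyphal morphology was then examined by bright-field microscopy.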

Aspergillus fumigatus [5] = test: Antifungal activity against Aspergillus fumigatus H237 assessed as abnormal hyphal growth by CLSI method; type: functional; details: read-out: MEC; procedure, shortened: as §1
Aspergillus fumigatus [6] = test: Antifungal activity against crzA deficient Aspergillus fumigatus Af293 assessed as abnormal hyphal growth by CLSI method; type: functional; details: read-out: MEC; procedure, shortened: as §1
Aspergillus fumigatus [7] = test: Antifungal activity against Aspergillus fumigatus Af293 assessed as abnormal hyphal growth by CLSI method; type: functional; details: read-out: MEC; procedure, shortened: as §1
Aspergillus fumigatus [8] = test: Antifungal activity against Aspergillus fumigatus Af293 expressing crzA gene assessed as abnormal hyphal growth by CLSI method; type: functional; details: read-out: MEC; procedure, shortened: as §1
Aspergillus fumigatus [9] = test: Antifungal activity against cnaA deficient Aspergillus fumigatus Af293 assessed as abnormal hyphal growth by CLSI method; type: functional; details: read-out: MEC; procedure, shortened: as §1
Aspergillus fumigatus [10] = test: Antifungal activity against Aspergillus fumigatus Af293 expressing cnaA gene assessed as abnormal hyphal growth by CLSI method; type: functional; details: read-out: MEC; procedure, shortened: as §1
Aspergillus fumigatus [11] = test: Antifungal activity against Aspergillus fumigatus H237 assessed as FICI in combination with caspofungin
Aspergillus fumigatus [12] = test: Antifungal activity against cnaA deficient Aspergillus fumigatus Af293 assessed as increase in chitin cell wall content at 1 to 16 ug/ml after 48 hrs; type: functional, organism-based
Procedure, shortened: (§2)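 Nikkomycin Z dose series from 0 to 16 μg/ml, added to cultures of 10⁶ conidia/ml in RPMI 1640 for 48 h at 37°C, 250 rpm. Chitin was assayed on 5 mg of lyophilized mycelium by KOH hydrolysis at 130°C, then MBTH colorimetry at A650 against a glucosamine standard. Output is glucosamine equivalents (μg/ml), from biological triplicate.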

Aspergillus fumigatus [13] = test: Antifungal activity against crzA deficient Aspergillus fumigatus Af293 assessed as increase in chitin cell wall content at 1 to 16 ug/ml after 48 hrs; type: functional, organism-based; procedure, shortened: as §2
Aspergillus fumigatus [14] = test: Antifungal activity against Aspergillus fumigatus Af293 expressing crzA gene assessed as FICI in combination with caspofungin
Aspergillus fumigatus [15] = test: Antifungal activity against Aspergillus fumigatus H237 expressing dominant-active rasA assessed as decrease in 1, 3-beta-D-glucan cell wall content at 1 ug/ml after 48 hrs by aniline blue assay; type: functional, organism-based
Procedure, shortened: (§3)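 10⁶ conidia/ml were grown in RPMI 1640 with or without drug for 48 h at 37°C, 250 rpm. Hyphae were washed in 0.1 M NaOH and lyophilized. 5 mg was taken into 1 M NaOH, sonicated and heated at 52°C for 30 min. Aniline blue mix (pH 9.5) was added for 30 min at 52°C. Fluorescence was read at ex 405/em 460 nm against a curdlan standard curve. Results are % change in RFU/mg versus untreated wild type, from five independent experiments.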

Aspergillus fumigatus [16] = test: Antifungal activity against Aspergillus fumigatus H237 expressing rasA gene assessed as FICI in combination with caspofungin
Aspergillus fumigatus [17] = test: Antifungal activity against cnaA deficient Aspergillus fumigatus Af293 assessed as decrease in 1, 3-beta-D-glucan cell wall content at 1 ug/ml by aniline blue assay; type: functional, organism-based; procedure, shortened: as §3
Aspergillus fumigatus [18] = test: Antifungal activity against crzA deficient Aspergillus fumigatus Af293 assessed as increase in chitin cell wall content at 16 ug/ml after 48 hrs; type: functional, organism-based; procedure, shortened: as §2
Aspergillus fumigatus [19] = test: Antifungal activity against rasA deficient Aspergillus fumigatus H237 assessed as increase in chitin cell wall content at 16 ug/ml after 48 hrs; type: functional, organism-based; procedure, shortened: as §2
Aspergillus fumigatus [20] = test: Antifungal activity against Aspergillus fumigatus Af293 assessed as decrease in 1, 3-beta-D-glucan cell wall content at 1 ug/ml after 48 hrs by aniline blue assay; type: functional, organism-based; procedure, shortened: as §3
Aspergillus fumigatus [21] = test: Antifungal activity against crzA deficient Aspergillus fumigatus Af293 assessed as FICI in combination with caspofungin
Candida albicans = test: Antifungal activity against Candida albicans SC5314 assessed as decrease in chitin cell wall content at 4 ug/ml after 48 hrs; type: functional, organism-based
Aspergillus fumigatus [22] = test: Antifungal activity against crzA deficient Aspergillus fumigatus Af293 assessed as decrease in 1, 3-beta-D-glucan cell wall content at 1 ug/ml by aniline blue assay; type: functional, organism-based; procedure, shortened: as §3
Aspergillus fumigatus [23] = test: Antifungal activity against Aspergillus fumigatus H237 assessed as decrease in 1, 3-beta-D-glucan cell wall content at 1 ug/ml after 48 hrs by aniline blue assay; type: functional, organism-based; procedure, shortened: as §3
Aspergillus fumigatus [24] = test: Antifungal activity against Aspergillus fumigatus H237 expressing dominant-active rasA assessed as increase in chitin cell wall content at 1 to 16 ug/ml after 48 hrs; type: functional, organism-based; procedure, shortened: as §2
Aspergillus fumigatus [25] = test: Antifungal activity against rasA deficient Aspergillus fumigatus H237 assessed as FICI in combination with caspofungin
Aspergillus fumigatus [26] = test: Antifungal activity against Aspergillus fumigatus H237 expressing dominant-active rasA gene assessed as FICI in combination with caspofungin
Aspergillus fumigatus [27] = test: Antifungal activity against cnaA deficient Aspergillus fumigatus Af293 assessed as increase in chitin cell wall content at 16 ug/ml after 48 hrs; type: functional, organism-based; procedure, shortened: as §2
Aspergillus fumigatus [28] = test: Antifungal activity against Aspergillus fumigatus Af293 expressing cnaA gene assessed as FICI in combination with caspofungin
Aspergillus fumigatus [29] = test: Antifungal activity against Aspergillus fumigatus Af293 assessed as FICI in combination with caspofungin
Aspergillus fumigatus [30] = test: Antifungal activity against Aspergillus fumigatus H237 expressing dominant-active rasA assessed as increase in chitin cell wall content at 16 ug/ml after 48 hrs; type: functional, organism-based; procedure, shortened: as §2
Aspergillus fumigatus [31] = test: Antifungal activity against rasA deficient Aspergillus fumigatus H237 assessed as increase in chitin cell wall content at 1 to 16 ug/ml after 48 hrs; type: functional, organism-based; procedure, shortened: as §2
Aspergillus fumigatus [32] = test: Antifungal activity against cnaA deficient Aspergillus fumigatus Af293 assessed as FICI in combination with caspofungin
Aspergillus fumigatus [33] = test: Antifungal activity against rasA deficient Aspergillus fumigatus H237 assessed as decrease in 1, 3-beta-D-glucan cell wall content at 1 ug/ml by aniline blue assay; type: functional, organism-based; procedure, shortened: as §3

## CCCCCOc1ccc(-c2cc(-c3ccc(C(=O)N[C@H]4C[C@@H](O)[C@@H](O)NC(=O)[C@@H]5[C@@H](O)[C@@H](C)CN5C(=O)[C@H]([C@H](O)CC(N)=O)NC(=O)[C@H]([C@H](O)[C@@H](O)c5ccc(O)c(OS(=O)(=O)O)c5)NC(=O)[C@@H]5C[C@@H](O)CN5C(=O)[C@H]([C@@H](C)O)NC4=O)cc3)no2)cc1 [MICAFUNGIN] (X1-[Orn(4R-OH,5R-OH)]T[Hyp][hTyr(3S-OH,4S-OH,3'-OSO3H)][Gln(3R-OH)][Pro(3S-OH,4S-Me)]; lactam 1-C)
Aspergillus fumigatus [1]
  minimal effective concentration: 0.125 µg/mL
Aspergillus fumigatus [2]
  minimal effective concentration: > 4 µg/mL
Aspergillus fumigatus [3]
  minimal effective concentration: 0.0156 µg/mL
Aspergillus fumigatus [4]
  Activity: Active
Aspergillus fumigatus [5]
  minimal effective concentration: 0.125 µg/mL
Aspergillus fumigatus [6]
  minimal effective concentration: 0.0312 µg/mL
Aspergillus fumigatus [7]
  minimal effective concentration: 0.125 µg/mL
Aspergillus fumigatus [8]
  minimal effective concentration: 0.0625 µg/mL
Aspergillus fumigatus [9]
  minimal effective concentration: 0.0039 µg/mL
Aspergillus fumigatus [10]
  minimal effective concentration: 0.125 µg/mL

## C[C@@H]([C@H](N)C(=O)N[C@H](C(=O)O)[C@H]1O[C@@H](n2ccc(=O)[nH]c2=O)[C@H](O)[C@@H]1O)[C@H](O)c1ccc(O)cn1 [NIKKOMYCIN]
Aspergillus fumigatus [11]
  fractional inhibitory concentration index (FICI): 0.16
Aspergillus fumigatus [12]
  Activity: inactive
Aspergillus fumigatus [13]
  Activity: inactive
Aspergillus fumigatus [14]
  fractional inhibitory concentration index (FICI): 0.16
Aspergillus fumigatus [1]
  minimal effective concentration: 2 µg/mL
Aspergillus fumigatus [15]
  Activity: inactive
Aspergillus fumigatus [2]
  minimal effective concentration: 0.5 µg/mL
Aspergillus fumigatus [3]
  minimal effective concentration: 4 µg/mL
Aspergillus fumigatus [16]
  fractional inhibitory concentration index (FICI): 0.09
Aspergillus fumigatus [17]
  Activity: inactive
Aspergillus fumigatus [18]
  Activity: inactive
Aspergillus fumigatus [19]
  Activity: inactive
Aspergillus fumigatus [20]
  Activity: Active
Aspergillus fumigatus [21]
  fractional inhibitory concentration index (FICI): 0.13
Candida albicans
  Activity: Active
Aspergillus fumigatus [22]
  Activity: inactive
Aspergillus fumigatus [5]
  minimal effective concentration: 4 µg/mL
Aspergillus fumigatus [23]
  Activity: Active
Aspergillus fumigatus [24]
  Activity: inactive
Aspergillus fumigatus [6]
  minimal effective concentration: 0.5 µg/mL
Aspergillus fumigatus [25]
  fractional inhibitory concentration index (FICI): 0.03
Aspergillus fumigatus [26]
  fractional inhibitory concentration index (FICI): 0.5
Aspergillus fumigatus [27]
  Activity: inactive
Aspergillus fumigatus [7]
  minimal effective concentration: 2 µg/mL
Aspergillus fumigatus [28]
  fractional inhibitory concentration index (FICI): 0.09
Aspergillus fumigatus [29]
  fractional inhibitory concentration index (FICI): 0.09
Aspergillus fumigatus [30]
  Activity: inactive
Aspergillus fumigatus [31]
  Activity: inactive
Aspergillus fumigatus [32]
  fractional inhibitory concentration index (FICI): 0.19
Aspergillus fumigatus [33]
  Activity: inactive
Aspergillus fumigatus [8]
  minimal effective concentration: 4 µg/mL
Aspergillus fumigatus [9]
  minimal effective concentration: 0.125 µg/mL
Aspergillus fumigatus [10]
  minimal effective concentration: 2 µg/mL

## C=CC[C@@H]1/C=C(\C)C[C@H](C)C[C@H](OC)[C@H]2O[C@@](O)(C(=O)C(=O)N3CCCC[C@H]3C(=O)O[C@H](/C(C)=C/[C@@H]3CC[C@@H](O)[C@H](OC)C3)[C@H](C)[C@@H](O)CC1=O)[C@H](C)C[C@@H]2OC [TACROLIMUS ANHYDROUS]
Aspergillus fumigatus [1]
  minimal effective concentration: 0.02 µg/mL
Aspergillus fumigatus [2]
  minimal effective concentration: 0.001 µg/mL
Aspergillus fumigatus [3]
  minimal effective concentration: 0.01 µg/mL
Aspergillus fumigatus [5]
  minimal effective concentration: 0.02 µg/mL
Aspergillus fumigatus [6]
  minimal effective concentration: 0.01 µg/mL
Aspergillus fumigatus [7]
  minimal effective concentration: 0.02 µg/mL
Aspergillus fumigatus [8]
  minimal effective concentration: 0.02 µg/mL
Aspergillus fumigatus [9]
  minimal effective concentration: > 80 µg/mL
Aspergillus fumigatus [10]
  minimal effective concentration: 0.02 µg/mL

Source: ChEMBL document CHEMBL1649120, “Differential effects of inhibiting chitin and 1,3-{beta}-D-glucan synthesis in ras and calcineurin mutants of Aspergillus fumigatus” (2009)
